Screens (PubChem BioAssay)
Shown are actives, neighbours in structure and some others; about 1.9% of the full set was active somewhere.
NPY-Y1 antag: NPY-Y1 receptor antagonists, primary screen, cell-based. Neuropeptide Y receptor type 1 (Homo sapiens), P25929. HEK293-CNG Y1 cells, membrane potential fluorescence; NPY at EC95, then isoproterenol. inhibition, % at 3.6 µM. 200,000 compounds, 1% hits;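 active means inhibition above the campaign mean inhibition of all tested compounds plus 3 SD, cut at about 20% in these data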;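 further: 0% = DMSO wells given NPY plus isoproterenol and 100% = isoproterenol alone without NPY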
Target sequence (P25929 whole entry, looked up): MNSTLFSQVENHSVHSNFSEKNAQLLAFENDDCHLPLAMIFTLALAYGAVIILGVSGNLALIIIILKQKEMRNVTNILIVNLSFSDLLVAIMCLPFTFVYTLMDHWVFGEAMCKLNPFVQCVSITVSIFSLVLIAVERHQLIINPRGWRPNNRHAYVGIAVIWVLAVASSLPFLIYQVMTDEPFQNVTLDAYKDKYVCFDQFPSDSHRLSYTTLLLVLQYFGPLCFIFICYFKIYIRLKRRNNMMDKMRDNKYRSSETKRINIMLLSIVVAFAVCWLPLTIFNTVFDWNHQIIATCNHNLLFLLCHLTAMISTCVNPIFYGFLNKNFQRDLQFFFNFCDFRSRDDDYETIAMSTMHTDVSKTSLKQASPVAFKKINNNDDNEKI
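Assay system: HEK293 cells with Y1 receptor plus CNG channel | Probe or stimulus: NPY (25 nM), isoproterenol (1 µM), Ro 20-1724 (25 µM) | Timing: Compound incubation 1 h at room temperature, readout 45 min post-stimulation | Measured by: Membrane-potential fluorescent dye readout | Benchmarks: High control isoproterenol alone, low control NPY with isoproterenol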
NPY-Y1 PAM-ag: NPY-Y1 receptor potentiators or agonists, primary screen, cell-based. Neuropeptide Y receptor type 1 (Homo sapiens), P25929. NPY-Y1 expressing cells, potentiator/agonist activation. activation, % at 3.6 µM. 220,000 compounds, 0.37% hits; in the data active means activation above about 33%, passing the limit was not always enough;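 further: cells stimulated with NPY at EC10 then isoproterenol at EC100; 0% = low agonist plus stimulus and 100% = saturating agonist plus stimulus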
NPY2 pot ag: NPY-Y2 potentiators or agonists, primary screen, cell-based; Neuropeptide Y receptor type 2 (Homo sapiens), P49146; cells expressing NPY-Y2, potentiator/agonist read-out; activation, % at 3.6 µM; 220,000 compounds, 0.45% hits; in the data active means activation above about 27%;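 further: cells stimulated with NPY near EC25 plus isoproterenol at EC100; 0% = vehicle plus submaximal agonist and 100% = vehicle plus saturating agonist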
NPY Y2 blocker: NPY-Y2 receptor antagonists, primary screen, cell-based | inhibition, % at 2.7 µM | 140,000 compounds, 0.99% hits | NPY-Y2 expressing cells, antagonist mode | AID 793, 2007;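 further: 0% = vehicle with agonist challenge and 100% = reference antagonist with challenge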
NPY1 antag conf: NPY-Y1 receptor antagonists, retest of hits, confirmation, HEK293-CNG cells, membrane potential fluorescence, triplicate | 1,200 compounds, 21% hits | shares compounds with NPY-Y1 antag | cAMP; NPY challenge against isoproterenol-raised cAMP | inhibition, % at 3.6 µM; in the data active means inhibition above about 20%;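 further: 0% = vehicle with agonist plus stimulus and 100% = stimulus alone without agonist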
NPY-Y2 antag ct: NPY-Y2 receptor antagonists, selectivity check, confirmation, counter-screen for NPY-Y1 antagonist project, HEK293-CNG cells, membrane potential fluorescence, triplicate; shares compounds with NPY-Y1 antag; antagonism; cells given NPY, then isoproterenol; inhibition, % at 3.6 µM; 1,200 compounds, 28% hits; AID 1255, 2008;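 further: 0% = DMSO with agonist challenge and 100% = reference antagonist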
Active calls of the source: *; nt = no result given. Unless noted, no stated cut-off is given here; in the data, active means inhibition above about 17%; inactive means the rest.

SMILES	NPY-Y1 antag	NPY-Y1 PAM-ag	NPY2 pot ag	NPY Y2 blocker	NPY1 antag conf	NPY-Y2 antag ct
O=C(Cc1cccs1)N(CC1CCCO1)C1(C(=O)NC2CCCC2)CCCCC1 (centres undefined)	36*	-17	-10	nt	14	8
OC(CSc1ccccc1Cl)CN1CCN(c2ccccc2F)CC1 (centres undefined)	8	-29	-17	7	nt	nt
CCCCOc1ccc(C(=O)O)cc1	6	-14	-8	5	nt	nt
O=C(NCc1cccnc1)/C(=C/c1ccc(-c2ccc(Cl)cc2)o1)S(=O)(=O)c1ccccc1	25*	-35	-29	13	9	22*
CC1=C(C(=O)OCC2CCCO2)C(c2ccsc2)C2=C(CCCC2=O)N1 (centres undefined)	1	13	-7	nt	nt	nt
O=C(O)c1cc2c(s1)-c1ccccc1CC2	21*	-31	-16	13	10	13
CN1\C(=C/C=C/C=C/C=[N+](C)C)C(C)(C)c2ccccc21	151*	3	-8	nt	195*	145*
CSc1cccc(CN2CCN(CCC(C)C)C(CCO)C2)c1 (centres undefined)	11	-13	-7	nt	nt	nt
CCCCC(=O)Nc1ccccc1N1CCN(c2ccccc2)CC1	24*	-20	-20	nt	20	30*
Cc1ccc(NC(=S)N/N=C/c2cccn2Cc2ccccc2F)cc1	nt	-1	11	nt	nt	nt
CC(C)NC(=O)C1CCN(C2CCN(Cc3ccc4cccc(F)c4n3)CC2)CC1	-1	0	-15	nt	nt	nt
O=C(NNc1cccc(Cl)n1)c1ccccc1CC[N+](=O)[O-]	23*	20	8	nt	2	-1
Cc1nn(Cc2ccccc2Cl)c(C)c1C(=O)NC1=NCCS1	6	-3	-5	0	nt	nt
Cc1noc(C)c1CSc1nnc(-c2ccccc2F)n1CCc1ccccc1	20*	-15	9	12	4	4
CCOC(=O)C1(CCOc2ccccc2)CCN(Cc2cccn2-c2ncccn2)CC1	25*	-10	-25	nt	11	12
COc1ccc(N(C)S(=O)(=O)c2cccc(C(=O)NC3CCC(C)CC3)c2)cc1 (centres undefined)	46*	-3	-6	nt	27*	15
CCC(CC)=NNC(=O)c1ccccc1OCc1ccc(F)cc1	21*	-66	-35	6	4	7
CCOC(=O)c1cc(-c2cccs2)nc2c1c(C)nn2-c1ccccn1	62*	-27	-22	nt	47*	22*
CCCCOC(=O)Cn1c(=N)n(CCC)c2ccccc21	40*	1	-7	7	3	5
COc1ccc(CCn2c(SCCN3CCCCC3)nc3ccccc3c2=O)cc1OC	38*	-27	-27	nt	16	18*
CCOC(=O)c1c(NC(C)=O)sc2c(OCC(O)CNC(C)(C)C)c(Br)ccc12 (centres undefined)	122*	-198	-108	nt	98*	115*
Cc1ccccc1N(CC(=O)Nc1ccccc1C(=O)NCc1ccco1)S(=O)(=O)c1ccccc1	6	7	9	2	nt	nt
COC(=O)c1ccc(NC(CC(C)C)C(=O)OC)c([N+](=O)[O-])c1 (centres undefined)	8	-41	-20	7	nt	nt
CC1=C(C(=O)Nc2ccccn2)C(c2cn(C)nc2C)C2=C(CCCC2=O)N1 (centres undefined)	-4	-4	7	nt	nt	nt
CCCN1Cc2cccc(C(=O)N3CCN(c4ccc(OC)cc4)CC3)c2C1=O	-4	6	-4	nt	nt	nt
SMILES	NPY-Y1 antag	NPY-Y1 PAM-ag	NPY2 pot ag	NPY Y2 blocker	NPY1 antag conf	NPY-Y2 antag ct
COc1ccc(NC(=O)CCSc2ccc(C)cc2)cc1S(=O)(=O)Nc1ccccc1Cl	25*	4	-23	1	-2	0
CN(C)c1ccnc(N(Cc2ccccc2)Cc2ccccc2)c1C#N	39*	-33	-31	8	48*	83*
O=C(CSCc1nc2ccccc2[nH]1)N1CCN(c2cccc(Cl)c2)CC1	21*	-8	-17	-2	4	4
COc1ccc(C)cc1NC(=O)CNC(C)C(=O)Nc1cc(Cl)ccc1Cl (centres undefined)	15	-10	-9	nt	nt	nt
Cc1cc(C)c(N=C2CCCN2Cc2ccccc2)c(C#N)c1	6	5	11	12	nt	nt
Cc1c(Cl)ccc2c(C(=O)NCCN3CCCCC3)cc(-c3ccccn3)nc12	25*	-102	-63	nt	20	29*
OC1(c2ccc(Cl)c(Cl)c2)C[n+]2ccccc2N1Cc1ccccc1 (centres undefined)	nt	-24	-17	nt	nt	nt
S=c1[nH]nc(-c2cc(-c3ccco3)[nH]n2)n1-c1ccccc1Cl	0	7	1	17	nt	nt
Cc1ccc(CN(C(=O)Cn2nnc3ccccc32)C(C(=O)NCc2ccco2)c2ccc(C)o2)cc1 (centres undefined)	1	-3	-6	2	nt	nt
CC(=O)N(Cc1cccs1)Cc1cc2cc(C)c(C)cc2nc1Cl	-2	-15	-21	nt	nt	nt
O=C(Nn1cnnc1)c1cc(-c2cccc(Br)c2)nc2ccccc12	nt	11	1	nt	nt	nt
CCCCNc1nc2ccccc2n1CC(=O)N1CCc2ccccc2C1	23*	-33	-9	15	9	9
CN1CCc2c(n(CC(O)CNCc3ccccc3)c3ccccc23)C1=O (centres undefined)	22*	-31	-16	nt	13	15
NC1=NS(=O)(=O)NC1c1ccc(Br)cc1 (centres undefined)	-2	4	9	nt	nt	nt
Cc1cc(C)cc(OCC(=O)NCc2nc(-c3ccccc3)no2)c1	29*	-50	-19	15	15	11
O=C(CCl)NCc1cc(-c2ccc(Cl)cc2)no1	2	-2	-9	nt	nt	nt
O=C(O)CCc1ccc(-c2ccc(Br)cc2)o1	23*	-30	-11	10	12	13
CCN(CC)CCN(C(=O)Cn1nnc(-c2ccc(C)o2)n1)C(C(=O)NC(C)(C)C)c1cccs1 (centres undefined)	45*	-60	-53	nt	21*	34*
O=C1N(Cc2cccc(Cl)c2)C[C@@H]2C[C@@H](c3ccsc3)N3CCC[C@@]123	29*	4	4	nt	4	5
Cc1nn(C)c(C(=O)NNC(=S)NCC(C)C)c1Cl	2	16	0	1	nt	nt
Cc1cc2cc(C)c(NCCNC(=O)c3ccccc3)nc2cc1C	46*	-59	-53	nt	32*	37*
O=C(O)c1nn(-c2ccccc2)nc1-c1nn(-c2ccccc2)nc1C(=O)O	31*	-33	-19	9	10	10
N#C/C(=N\Nc1ccccc1)C(N)=S	nt	1	2	nt	nt	nt
CCOc1cc(/C=N/n2nnnc2N)ccc1OCc1c(C)no[n+]1[O-]	21*	0	-22	7	9	9
